NPY Y2 blocker: NPY-Y2 (human) receptor antagonism. P49146. NPY-Y2 expressing cells, antagonist mode. inhibition, % at 2.7 µM. 140,000 tested, 0.99% active. AID 793; in the data active = inhibition above about 17%;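 note: 0% = vehicle with agonist challenge and 100% = reference antagonist with challenge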
NPY-Y1 PAM-ag: potentiates or activates human NPY-Y1 receptor; P25929; NPY-Y1 expressing cells, potentiator/agonist activation; activation, % at 3.6 µM; 220,000 tested, 0.37% active; in the data active = activation above about 33%, passing the limit was not always enough;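 note: cells stimulated with NPY at EC10 then isoproterenol at EC100; 0% = low agonist plus stimulus and 100% = saturating agonist plus stimulus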
Target sequence (P25929 whole entry, looked up): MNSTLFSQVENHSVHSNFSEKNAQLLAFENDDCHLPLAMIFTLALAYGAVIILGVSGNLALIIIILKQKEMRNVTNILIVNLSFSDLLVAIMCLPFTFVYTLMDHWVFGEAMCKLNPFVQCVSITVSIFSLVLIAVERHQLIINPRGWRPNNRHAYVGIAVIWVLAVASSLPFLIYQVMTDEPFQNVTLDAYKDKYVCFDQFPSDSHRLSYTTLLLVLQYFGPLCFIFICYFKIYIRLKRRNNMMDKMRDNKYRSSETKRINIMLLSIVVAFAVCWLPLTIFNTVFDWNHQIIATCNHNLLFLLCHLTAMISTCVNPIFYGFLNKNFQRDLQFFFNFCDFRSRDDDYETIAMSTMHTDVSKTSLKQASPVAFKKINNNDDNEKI
NPY-Y2 PAM-ag: potentiators or agonists of human neuropeptide Y receptor Y2; P49146; cells expressing NPY-Y2, potentiator/agonist read-out; activation, % at 3.6 µM; 220,000 tested, 0.45% active; AID 1359; in the data active = activation above about 27%;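 note: cells stimulated with NPY near EC25 plus isoproterenol at EC100; 0% = vehicle plus submaximal agonist and 100% = vehicle plus saturating agonist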
NPY Y1 blocker: NPY-Y1 (human) receptor antagonism | P25929 | HEK293-CNG Y1 cells, membrane potential fluorescence; NPY at EC95, then isoproterenol | inhibition, % at 3.6 µM | 200,000 tested, 1% active | AID 1040;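 active = inhibition above the campaign mean inhibition of all tested compounds plus 3 SD, cut at about 20% in these data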;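 note: 0% = DMSO wells given NPY plus isoproterenol and 100% = isoproterenol alone without NPY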
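Material: HEK293 Y1/CNG channel cell line; also added: NPY (25 nM), isoproterenol (1 µM), Ro 20-1724 (25 µM); doses: one concentration, 3.6 µM, in 0.4% DMSO; schedule: compound incubation 1 h at room temperature, readout 45 min post-stimulation; technique: membrane potential fluorescence; measure: fluorescence ratio normalized to % inhibition between controls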
NPY-Y1 antag ct: antagonizes human NPY-Y1, counter-screen to NPY-Y2 antagonists; shares compounds with NPY Y2 blocker; cell-based NPY-Y1 antagonism counterscreen; inhibition, % at 3.6 µM; 710 tested, 19% active; AID 1256; in the data active = inhibition above about 20%;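 note: cells challenged with NPY then isoproterenol with cAMP sensed through a CNG channel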
NPY-Y2 ant conf: confirmation of human neuropeptide Y receptor Y2 antagonists. shares compounds with NPY Y2 blocker. HEK293 NPY-Y2 CNG channel, membrane potential fluorescence. inhibition, % at 2.8 µM. 710 tested, 32% active;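 active = mean inhibition of triplicate wells above the hit cutoff set in the primary screen, cut at about 17% in these data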;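 note: 0% = DMSO with NPY challenge and 100% = BIIE0246 high control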
Active calls of the source: *; . = no result given. Hits are enriched below; roughly 1.8% of the tested compounds scored in any of these assays.

SMILES	NPY Y2 blocker	NPY-Y1 PAM-ag	NPY-Y2 PAM-ag	NPY Y1 blocker	NPY-Y1 antag ct	NPY-Y2 ant conf
CCOC(=O)CNC(=O)c1ccc(SCC)cc1	.	-11	-14	.	.	.
COc1ccc(CCNC(=O)C2CCCN(c3ncccn3)C2)cc1 (stereo not given)	.	-5	6	0	.	.
CN1CCC(Oc2ccccc2Sc2ccccc2)CC1	18*	-43	2	14	15	22*
COc1ccccc1-c1nnc(NC(=O)CSc2nncn2C)s1	.	-10	-7	-7	.	.
CCOCC(=O)N(CC)Cc1ccccc1	.	-5	5	2	.	.
Cc1onc(-c2c(F)cccc2Cl)c1C(O)c1ccc(F)cc1 (stereo not given)	.	0	2	.	.	.
NNC(=O)Cn1c(-c2nonc2N)nc2ccccc21	.	-19	-10	-1	.	.
O=C(OCc1nnc(-c2ccccc2)o1)c1ccc2c(c1)OCO2	20*	-21	-33	11	18	16
OC(CNCCc1ccc(C(F)(F)F)cc1)COc1ccc2ccccc2c1 (stereo not given)	12	-32	-11	3	.	.
O=C(COC(=O)c1ccc(-c2ccccc2)cc1)Nc1ccccc1-c1ccccc1	31*	3	3	-4	15	19*
CSc1cccc(NC(=S)Nc2cc(C)ccc2C)c1	.	-10	-9	.	.	.
CCc1ccc(OCC(O)CN2CCC(CN3C(=O)c4cccc5cccc(c45)C3=O)CC2)cc1 (stereo not given)	5	4	11	11	.	.
CC(C)(/C=N/NC(=O)CSCc1ccc(Cl)cc1)CCC#N	.	-11	4	-2	.	.
Cc1ccc2nc3c(c(Nc4ccc5c(c4)OCCO5)c2c1)CCC3	22*	-13	19	13	13	13
Oc1ccccc1C1CC(c2cccs2)=NC(c2cccc(Br)c2)N1 (stereo not given)	.	14	-2	4	.	.
CCc1ccc(NC(=O)c2cc(C)on2)cc1	0	1	-5	-2	.	.
CCOC(=O)CSc1n[nH]c(NC(=O)NC(C)C)n1	.	2	2	7	.	.
C=CCn1c(SCc2c(F)cccc2Cl)nnc1-c1ccco1	10	11	-6	1	.	.
O=C(c1ccc(Cn2c(=S)[nH]c3ccccc3c2=O)cc1)N1CCN(c2ccccn2)CC1	.	-7	0	-10	.	.
CC(C)c1ccc(NC(=O)c2snc3ccc(Cl)cc23)cc1	26*	-3	-4	6	9	10
CC(C)Nc1nnc(Sc2ccc(Cl)cc2[N+](=O)[O-])s1	21*	-10	-3	8	0	10
Cn1cc(S(=O)(=O)N2CCCC(C(=O)O)C2)cn1 (stereo not given)	.	-9	3	-8	.	.
COc1ccc(C2Nc3ccccc3C(=O)N2c2ccc(C)cc2)cc1Cn1cc([N+](=O)[O-])cn1 (stereo not given)	19*	-27	-40	8	27*	63*
Clc1ccc(OCCOCCOc2cccc3cccnc23)c(Br)c1	18*	-66	-17	1	24*	53*
O=C(OCCN1C(=O)c2cccc3c(N4CCOCC4)ccc(c23)C1=O)c1cccc(Cl)c1	20*	6	1	2	29*	40*
SMILES	NPY Y2 blocker	NPY-Y1 PAM-ag	NPY-Y2 PAM-ag	NPY Y1 blocker	NPY-Y1 antag ct	NPY-Y2 ant conf
O=C(NC(=S)Nc1ccccc1N1CCCCC1)c1ccco1	18*	-67	-3	8	12	8
CCOC(=O)CSc1ncc(OC)c(Sc2ccc(Cl)cc2)n1	21*	-34	-19	14	4	9
Cc1ccc(S(=O)(=O)NC2c3cccc4cccc(c34)C2Sc2nncn2C)cc1 (stereo not given)	21*	7	1	4	1	-1
CC(C)CCOc1ccc(C2=NNC(=O)CC2)cc1	42*	-53	-16	15	20*	41*
CCOC(=O)CC(NS(=O)(=O)c1ccc(OC)c(C)c1)c1cccc([N+](=O)[O-])c1 (stereo not given)	0	-4	0	3	.	.
O=C(COC(=O)/C=C/c1ccc(Cl)cc1)Nc1ccc2c(c1)OCCO2	17*	3	7	6	14	12
Cc1cc(C)c(S(=O)(=O)N(C)CC(=O)NCc2ccncc2)c(C)c1	.	3	-1	6	.	.
Cc1[nH]c2ccccc2c1C(=O)CSc1nc2ccccc2c(=O)n1-c1ccccc1F	.	0	-22	3	.	.
O=C(Nc1cccc(S(=O)(=O)NC2=NCCC2)c1)C1CC(=O)N(c2ccc3c(c2)OCCO3)C1 (stereo not given)	.	5	4	0	.	.

Source: PubChem BioAssay
